Measured values: ChEMBL document CHEMBL4368873, “Novel O-methyl goniofufurone and 7-epi-goniofufurone derivatives: synthesis, in vitro cytotoxicity and SAR analysis” (Medchemcomm, 2018)
Calls of active or inactive are those of the source. No cut-off for these calls is given here.

Legend:
K562 [1] = assay: Up regulation of Bax expression in human K562 cells at IC50 measured after 72 hrs by Western blot analysis; format: functional, cell-based
K562 [2] = assay: Induction of apoptosis in human K562 cells assessed as necrotic cells at IC50 after 72 hrs by Annexin V-FITC/propidium iodide staining based flow cytometry relative to control; format: functional
Summary of the method: (§1)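 K562 cells seeded at 5 × 10⁵ per well, treated 72 h at each compound's IC₅₀ level. Viability was checked by trypan blue exclusion. Viable cells were double-stained with Annexin V-FITC and propidium iodide and analysed by flow cytometry. Results are given as specific apoptosis or specific necrosis (%) relative to untreated cells.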

MRC5 = assay: Cytotoxicity against human MRC5 cells assessed as inhibition of cell growth after 72 hrs by MTT assay; format: cell-based; conditions: MRC5, 72 h
MDA-MB-231 [3] = assay: Cytotoxicity against human MDA-MB-231 cells assessed as inhibition of cell growth after 72 hrs by MTT assay; format: functional, cell-based; conditions: MDA-MB-231, 72 h
K562 [4] = assay: Cell cycle arrest in human K562 cells assessed as accumulation at S phase at IC50 after 72 hrs by propidium iodide staining based flow cytometry (reference value: 26.52%); format: functional
K562 [5] = assay: Induction of apoptosis in human K562 cells assessed as apoptotic cells at IC50 after 72 hrs by Annexin V-FITC/propidium iodide staining based flow cytometry relative to control; format: functional; summary of the method: as §1
K562 [6] = assay: Cell cycle arrest in human K562 cells assessed as accumulation at sub-G1 phase at IC50 after 72 hrs by propidium iodide staining based flow cytometry (reference value: 1.84%); format: functional
K562 [7] = assay: Up regulation of cleaved PARP expression in human K562 cells at IC50 measured after 72 hrs by Western blot analysis; format: functional, cell-based
K562 [8] = assay: Cell cycle arrest in human K562 cells assessed as accumulation at G2/M phase at IC50 after 72 hrs by propidium iodide staining based flow cytometry (reference value: 24.13%); format: functional
K562 [9] = assay: Cell cycle arrest in human K562 cells assessed as accumulation at G0/G1 phase at IC50 after 72 hrs by propidium iodide staining based flow cytometry (reference value: 47.51%); format: functional
HL-60 = assay: Cytotoxicity against human HL60 cells assessed as inhibition of cell growth after 72 hrs by MTT assay; format: functional, cell-based; conditions: HL-60, 72 h
Summary of the method: (§2)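 Exponentially growing cells were exposed 72 h to compounds diluted from a 10 mM DMSO stock into serum-free medium. Growth was read by colorimetric MTT. Leukaemia/lymphoma lines (K562, HL-60, Jurkat, Raji) were grown in RPMI 1640; MCF-7, MDA-MB 231, HeLa, A549 and normal MRC-5 fibroblasts in DMEM; 37 °C, 5% CO2.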

K562 [10] = assay: Up regulation of Bcl-2 expression in human K562 cells at IC50 measured after 72 hrs by Western blot analysis; format: functional, cell-based
MCF7 = assay: Cytotoxicity against human MCF7 cells assessed as inhibition of cell growth after 72 hrs by MTT assay; format: functional, cell-based; conditions: MCF7, 72 h; summary of the method: as §2
HeLa = assay: Cytotoxicity against human HeLa cells assessed as inhibition of cell growth after 72 hrs by MTT assay; format: functional, cell-based
K562 [11] = assay: Down regulation of Bax expression in human K562 cells at IC50 measured after 72 hrs by Western blot analysis; format: functional, cell-based
Raji = assay: Cytotoxicity against human Raji cells assessed as inhibition of cell growth after 72 hrs by MTT assay; format: functional, cell-based
Jurkat = assay: Cytotoxicity against human Jurkat cells assessed as inhibition of cell growth after 72 hrs by MTT assay; format: functional, cell-based; summary of the method: as §2
K562 [12] = assay: Cytotoxicity against human K562 cells assessed as inhibition of cell growth after 72 hrs by MTT assay; format: functional, cell-based; conditions: K562, 72 h
K562 [13] = assay: Down regulation of Bcl-2 expression in human K562 cells at IC50 measured after 72 hrs by Western blot analysis; format: functional, cell-based
K562 [14] = assay: Cell cycle arrest in human K562 cells assessed as increase in accumulation at sub-G1 phase at IC50 after 72 hrs by propidium iodide staining based flow cytometry relative to control; format: functional
A549 [15] = assay: Cytotoxicity against human A549 cells assessed as inhibition of cell growth after 72 hrs by MTT assay; format: functional, cell-based; conditions: A549, 72 h
K562 [16] = assay: Up regulation of Caspase-3 precursor expression in human K562 cells at IC50 measured after 72 hrs by Western blot analysis; format: functional, cell-based
A549 [17] = assay: Potency index, ratio of doxorubicin IC50 to test compound IC50 for human A549 cells; format: functional
K562 [18] = assay: Up regulation of active Caspase-3 expression in human K562 cells at IC50 measured after 72 hrs by Western blot analysis; format: functional, cell-based
MDA-MB-231 [19] = assay: Potency index, ratio of doxorubicin IC50 to test compound IC50 for human MDA-MB-231 cells; format: functional

O=C1C[C@H]2O[C@H]([C@H](O)c3ccccc3)[C@H](O)[C@H]2O1
Activity (K562 [1]): Active | Activity (K562 [2]): -0.31% | IC50 (MRC5): > 100 µM | IC50 (MDA-MB-231 [3]): 75.3 µM | Activity (K562 [4]): 21.03% | Activity (K562 [5]): -0.36% | Activity (K562 [6]): 2.16% | Activity (K562 [7]): Active | Activity (K562 [8]): 24.34% | Activity (K562 [9]): 52.47% | IC50 (HL-60): > 100 µM | Activity (K562 [10]): Active

CO[C@@H](c1ccccc1)[C@H]1O[C@@H]2CC(=O)O[C@@H]2[C@H]1O
Activity (K562 [2]): 0.55% | IC50 (MRC5): > 100 µM | IC50 (MDA-MB-231 [3]): 0.13 µM | IC50 (MCF7): > 100 µM | IC50 (HeLa): 8.46 µM | Activity (K562 [4]): 19.68% | Activity (K562 [5]): 11.17% | Activity (K562 [6]): 6.03% | Activity (K562 [11]): Active | IC50 (Raji): 21.1 µM | Activity (K562 [7]): Active | IC50 (Jurkat): 12.6 µM | IC50 (K562 [12]): 11.5 µM | Activity (K562 [8]): 20.9% | Activity (K562 [13]): Active | Activity (K562 [9]): 53.39% | IC50 (HL-60): 1.63 µM | fold change (FC) (K562 [14]): 3 | IC50 (A549 [15]): 5.31 µM

CO[C@@H]1[C@H]2OC(=O)C[C@H]2O[C@@H]1[C@@H](O)c1ccccc1
Activity (K562 [2]): 2.57% | IC50 (MRC5): > 100 µM | IC50 (MDA-MB-231 [3]): 35.2 µM | IC50 (MCF7): 12.7 µM | IC50 (HeLa): 11 µM | Activity (K562 [4]): 15.08% | Activity (K562 [5]): 55.48% | Activity (K562 [6]): 28.67% | Activity (K562 [11]): Active | IC50 (Raji): 12.2 µM | Activity (K562 [7]): Active | IC50 (Jurkat): 15.5 µM | IC50 (K562 [12]): 8.45 µM | Activity (K562 [8]): 21.21% | Activity (K562 [13]): Active | Activity (K562 [9]): 35.04% | IC50 (HL-60): 18.9 µM | fold change (FC) (K562 [14]): 15.5 | IC50 (A549 [15]): 38.2 µM

CO[C@@H]1[C@H]2OC(=O)C[C@H]2O[C@@H]1[C@H](O)c1ccccc1
Activity (K562 [1]): Active | Activity (K562 [2]): -0.54% | IC50 (MRC5): > 100 µM | IC50 (MDA-MB-231 [3]): 28.6 µM | IC50 (MCF7): 4.04 µM | IC50 (HeLa): 8.63 µM | Activity (K562 [4]): 26.52% | Activity (K562 [5]): 2.69% | Activity (K562 [6]): 1.82% | IC50 (Raji): 8.69 µM | Activity (K562 [7]): Active | IC50 (Jurkat): 24.9 µM | IC50 (K562 [12]): 5.36 µM | Activity (K562 [8]): 24.32% | Activity (K562 [13]): Active | Activity (K562 [9]): 47.34% | IC50 (HL-60): 25 µM | IC50 (A549 [15]): 23.6 µM

CO[C@@H]1[C@H]2OC(=O)C[C@H]2O[C@@H]1[C@@H](OC)c1ccccc1
Activity (K562 [1]): Active | Activity (K562 [2]): -0.44% | IC50 (MRC5): 87.6 µM | IC50 (MDA-MB-231 [3]): 2.65 µM | IC50 (MCF7): > 100 µM | IC50 (HeLa): 89.3 µM | Activity (K562 [4]): 22.66% | Activity (K562 [5]): 1.7% | Activity (K562 [6]): 2.4% | IC50 (Raji): 10.5 µM | Activity (K562 [16]): Active | Activity (K562 [7]): Active | IC50 (Jurkat): 1.69 µM | IC50 (K562 [12]): 9.24 µM | Activity (K562 [8]): 26.35% | Activity (K562 [9]): 48.59% | IC50 (HL-60): 4.36 µM | Activity (K562 [10]): Active | IC50 (A549 [15]): 25.1 µM

CO[C@@H]1[C@H]2OC(=O)C[C@H]2O[C@@H]1C(=O)c1ccccc1
Activity (K562 [1]): Active | Activity (K562 [2]): -0.59% | IC50 (MRC5): > 100 µM | IC50 (MDA-MB-231 [3]): 41 µM | IC50 (MCF7): 3.44 µM | IC50 (HeLa): 6.39 µM | Activity (K562 [4]): 23.68% | Activity (K562 [5]): 2.1% | Activity (K562 [6]): 1.33% | IC50 (Raji): 25.6 µM | Activity (K562 [16]): Active | Activity (K562 [7]): Active | IC50 (Jurkat): 8.97 µM | IC50 (K562 [12]): 22.5 µM | Activity (K562 [8]): 29.53% | Activity (K562 [9]): 45.46% | IC50 (HL-60): 11.2 µM | Activity (K562 [10]): Active | Ratio IC50 (A549 [17]): 2 | IC50 (A549 [15]): 2.58 µM

CO[C@@H]1[C@H]2OC(=O)C[C@H]2O[C@@H]1[C@H](OC)c1ccccc1
Activity (K562 [1]): Active | Activity (K562 [2]): 0.11% | IC50 (MRC5): > 100 µM | IC50 (MDA-MB-231 [3]): 1.36 µM | IC50 (MCF7): > 100 µM | IC50 (HeLa): 56.4 µM | Activity (K562 [4]): 20.48% | Activity (K562 [18]): Active | Activity (K562 [5]): 4.32% | Activity (K562 [6]): 6.36% | IC50 (Raji): 12.4 µM | Activity (K562 [16]): Active | Activity (K562 [7]): Active | IC50 (Jurkat): 2.36 µM | IC50 (K562 [12]): 14.7 µM | Activity (K562 [8]): 28.3% | Activity (K562 [9]): 44.86% | IC50 (HL-60): 2.21 µM | fold change (FC) (K562 [14]): 3.5 | Activity (K562 [10]): Active | IC50 (A549 [15]): 26.3 µM

CO[C@H](c1ccccc1)[C@H]1O[C@@H]2CC(=O)O[C@@H]2[C@H]1O
Activity (K562 [2]): -0.5% | IC50 (MRC5): > 100 µM | IC50 (MDA-MB-231 [3]): 0.064 µM | IC50 (MCF7): > 100 µM | IC50 (HeLa): 5.64 µM | Activity (K562 [4]): 20.61% | Activity (K562 [5]): -0.27% | Activity (K562 [6]): 2.4% | Activity (K562 [11]): Active | IC50 (Raji): 15.6 µM | Activity (K562 [7]): Active | IC50 (Jurkat): 15.6 µM | IC50 (K562 [12]): 7.95 µM | Activity (K562 [8]): 24.89% | Activity (K562 [13]): Active | Activity (K562 [9]): 52.09% | IC50 (HL-60): 2.96 µM | Ratio IC50 (MDA-MB-231 [19]): 1.5 | Ratio IC50 (A549 [17]): 2 | IC50 (A549 [15]): 2.64 µM

CO[C@@H]1[C@H]2OC(=O)C[C@H]2O[C@@H]1C(O)(c1ccccc1)c1ccccc1
Activity (K562 [1]): Active | Activity (K562 [2]): 8.73% | IC50 (MRC5): > 100 µM | IC50 (MDA-MB-231 [3]): 51 µM | IC50 (MCF7): 11.4 µM | IC50 (HeLa): 12.6 µM | Activity (K562 [4]): 17.77% | Activity (K562 [18]): Active | Activity (K562 [5]): 33.41% | Activity (K562 [6]): 10.13% | IC50 (Raji): 18.9 µM | Activity (K562 [16]): Active | Activity (K562 [7]): Active | IC50 (Jurkat): 9.79 µM | IC50 (K562 [12]): 28.7 µM | Activity (K562 [8]): 28.75% | Activity (K562 [9]): 43.35% | IC50 (HL-60): 2.36 µM | fold change (FC) (K562 [14]): 5.5 | Activity (K562 [10]): Active | IC50 (A549 [15]): 15.1 µM
